# Data: ChEMBL document CHEMBL5058577, “EUbOPEN Chemogenomics Library 2 (Multiplex)” (2022)
# Test system: U2OS
# Test: Multiplex assay against U2OS
# Type: toxicity, cell-based
# Settings: human
# In short: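 Phenotypes for tubulin, mitochondrial mass and membrane permeability are expressed as per cents of healthy-nucleus cells. Cells were stained live at seeding with Hoechst33342, BioTracker Green Microtubule Cytoskeleton Dye, MitoTracker Red and Annexin V Alexa Fluor 680, then imaged after compound addition on a CQ1 microscope at 37°C and 5% CO2. Machine-learning gating in CellPathfinder separated Hoechst high-intensity objects from normal cells, divided normal cells by nuclear state (healthy, pyknosed, fragmented) and divided pyknosed cells into mitotic or apoptotic.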
# [1] = 12 h, 1 µM, compound concentration 1 uM, replicate 1
# [2] = 12 h, 1 µM, compound concentration 1 uM, replicate 2
# [3] = 12 h, 10 µM, compound concentration 10 uM, replicate 1
# [4] = 12 h, 10 µM, compound concentration 10 uM, replicate 2
# [5] = 24 h, 1 µM, compound concentration 1 uM, replicate 1
# [6] = 24 h, 1 µM, compound concentration 1 uM, replicate 2
# [7] = 24 h, 10 µM, compound concentration 10 uM, replicate 1
# [8] = 24 h, 10 µM, compound concentration 10 uM, replicate 2
# [9] = 48 h, 1 µM, compound concentration 1 uM, replicate 1
# [10] = 48 h, 1 µM, compound concentration 1 uM, replicate 2
# [11] = 48 h, 10 µM, compound concentration 10 uM, replicate 1
# [12] = 48 h, 10 µM, compound concentration 10 uM, replicate 2
compound,measurement,setting,value
NCCc1cn(S(=O)(=O)c2c(Cl)nc3sccn23)c2ccccc12.O=C(O)C(=O)O,Population Apoptotic (%),[1],66%
same,Population Fragmented Nuclei (%),[1],30%
same,Population Healthy Nuclei (%),[1],58%
same,Population Hoechst High Intensity Objects (%),[1],1%
same,Population Membrane Permeable-Phenotype (%),[1],9%
same,Population Mitochondria Different-Phenotype (%),[1],6%
same,Population Mitotic Cells (%),[1],33%
same,Population Normal (%),[1],98%
same,Population Pyknosed Nuclei (%),[1],10%
same,Population Tubulin-Different-Phenotype (%),[1],6%
same,Total Cell Count,[1],280
same,Population Apoptotic (%),[2],81%
same,Population Fragmented Nuclei (%),[2],17%
same,Population Healthy Nuclei (%),[2],72%
same,Population Membrane Permeable-Phenotype (%),[2],4%
same,Population Mitochondria Different-Phenotype (%),[2],8%
same,Population Mitotic Cells (%),[2],18%
same,Population Pyknosed Nuclei (%),[2],9%
same,Total Cell Count,[2],116
same,Population Apoptotic (%),[3],71%
same,Population Fragmented Nuclei (%),[3],26%
same,Population Healthy Nuclei (%),[3],42%
same,Population Hoechst High Intensity Objects (%),[3],5%
same,Population Membrane Permeable-Phenotype (%),[3],42%
same,Population Mitochondria Different-Phenotype (%),[3],60%
same,Population Mitotic Cells (%),[3],28%
same,Population Normal (%),[3],94%
same,Population Pyknosed Nuclei (%),[3],30%
same,Population Tubulin-Different-Phenotype (%),[3],59%
same,Total Cell Count,[3],221
same,Population Apoptotic (%),[4],82%
same,Population Fragmented Nuclei (%),[4],20%
same,Population Healthy Nuclei (%),[4],53%
same,Population Hoechst High Intensity Objects (%),[4],4%
same,Population Membrane Permeable-Phenotype (%),[4],30%
same,Population Mitochondria Different-Phenotype (%),[4],71%
same,Population Mitotic Cells (%),[4],17%
same,Population Normal (%),[4],95%
same,Population Pyknosed Nuclei (%),[4],26%
same,Population Tubulin-Different-Phenotype (%),[4],50%
same,Total Cell Count,[4],115
same,Population Apoptotic (%),[5],69%
same,Population Fragmented Nuclei (%),[5],25%
same,Population Healthy Nuclei (%),[5],66%
same,Population Hoechst High Intensity Objects (%),[5],1%
same,Population Membrane Permeable-Phenotype (%),[5],6%
same,Population Mitochondria Different-Phenotype (%),[5],5%
same,Population Mitotic Cells (%),[5],30%
same,Population Normal (%),[5],98%
same,Population Pyknosed Nuclei (%),[5],8%
same,Population Tubulin-Different-Phenotype (%),[5],3%
same,Total Cell Count,[5],326
same,Population Apoptotic (%),[6],78%
same,Population Fragmented Nuclei (%),[6],20%
same,Population Healthy Nuclei (%),[6],70%
same,Population Membrane Permeable-Phenotype (%),[6],9%
same,Population Mitochondria Different-Phenotype (%),[6],7%
same,Population Mitotic Cells (%),[6],21%
same,Population Pyknosed Nuclei (%),[6],9%
same,Population Tubulin-Different-Phenotype (%),[6],7%
same,Total Cell Count,[6],151
same,Population Apoptotic (%),[7],83%
same,Population Fragmented Nuclei (%),[7],29%
same,Population Healthy Nuclei (%),[7],38%
same,Population Hoechst High Intensity Objects (%),[7],6%
same,Population Membrane Permeable-Phenotype (%),[7],26%
same,Population Mitochondria Different-Phenotype (%),[7],63%
same,Population Mitotic Cells (%),[7],16%
same,Population Normal (%),[7],93%
same,Population Pyknosed Nuclei (%),[7],31%
same,Population Tubulin-Different-Phenotype (%),[7],26%
same,Total Cell Count,[7],240
same,Population Apoptotic (%),[8],86%
same,Population Fragmented Nuclei (%),[8],20%
same,Population Healthy Nuclei (%),[8],46%
same,Population Hoechst High Intensity Objects (%),[8],3%
same,Population Mitochondria Different-Phenotype (%),[8],67%
same,Population Mitotic Cells (%),[8],13%
same,Population Normal (%),[8],96%
same,Population Pyknosed Nuclei (%),[8],33%
same,Population Tubulin-Different-Phenotype (%),[8],38%
same,Total Cell Count,[8],116
same,Population Apoptotic (%),[9],81%
same,Population Fragmented Nuclei (%),[9],21%
same,Population Healthy Nuclei (%),[9],70%
same,Population Hoechst High Intensity Objects (%),[9],1%
same,Population Membrane Permeable-Phenotype (%),[9],5%
same,Population Mitochondria Different-Phenotype (%),[9],4%
same,Population Mitotic Cells (%),[9],18%
same,Population Normal (%),[9],98%
same,Population Pyknosed Nuclei (%),[9],8%
same,Population Tubulin-Different-Phenotype (%),[9],2%
same,Total Cell Count,[9],454
same,Population Apoptotic (%),[10],85%
same,Population Healthy Nuclei (%),[10],66%
same,Population Hoechst High Intensity Objects (%),[10],6%
same,Population Membrane Permeable-Phenotype (%),[10],10%
same,Population Mitochondria Different-Phenotype (%),[10],7%
same,Population Mitotic Cells (%),[10],14%
same,Population Normal (%),[10],93%
same,Population Pyknosed Nuclei (%),[10],12%
same,Population Tubulin-Different-Phenotype (%),[10],7%
same,Total Cell Count,[10],182
same,Population Apoptotic (%),[11],92%
same,Population Fragmented Nuclei (%),[11],37%
same,Population Healthy Nuclei (%),[11],27%
same,Population Hoechst High Intensity Objects (%),[11],7%
same,Population Membrane Permeable-Phenotype (%),[11],25%
same,Population Mitochondria Different-Phenotype (%),[11],56%
same,Population Mitotic Cells (%),[11],7%
same,Population Normal (%),[11],92%
same,Population Pyknosed Nuclei (%),[11],35%
same,Population Tubulin-Different-Phenotype (%),[11],25%
same,Total Cell Count,[11],241
same,Population Fragmented Nuclei (%),[12],29%
same,Population Healthy Nuclei (%),[12],34%
same,Population Membrane Permeable-Phenotype (%),[12],42%
same,Population Mitochondria Different-Phenotype (%),[12],65%
same,Population Tubulin-Different-Phenotype (%),[12],42%
same,Total Cell Count,[12],127
